Yeast growth inh – reduces growth of yeast BB579 in restrictive medium | S. cerevisiae BB579 growth, OD615, 48 h | inhibition, % at 10 µM | 140,000 compounds, 0.51% hits | AID 804;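 active means inhibition above a set limit, 3 SD over the mean compound inhibition, cut at about 44% in these data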
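Test system: Saccharomyces cerevisiae DeaD strain BB579, replicative lifespan model yeast | Buffer or medium: Restrictive CSMM-D medium | Doses: One dose, 10 µM compound with 0.25% DMSO | Incubation: 48 h exposure, 30 °C | Detection: Culture absorbance at 615 nm | Control set: Amphotericin B at 10 µg/mL as positive control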
Tb hexokinase – blocks Trypanosoma brucei hexokinase 1 activity | recombinant TbHK1, G6PDH-coupled NADH A340 | inhibition, % at 10 µM | 220,000 compounds, 0.11% hits | AID 1430;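 active means inhibition of 50% or more in the single-dose primary screen; inactive means inhibition below 50%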
p47phox inh – blocks human p47phox regulatory protein of NADPH oxidases. P14598. p47phox/p22phox peptide binding, fluorescence polarization, 2 h. inhibition, % at 24.7 µM. 220,000 compounds, 0.53% hits;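 active means inhibition above about 30%, limit read from the data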
Target sequence (P14598 whole entry, looked up): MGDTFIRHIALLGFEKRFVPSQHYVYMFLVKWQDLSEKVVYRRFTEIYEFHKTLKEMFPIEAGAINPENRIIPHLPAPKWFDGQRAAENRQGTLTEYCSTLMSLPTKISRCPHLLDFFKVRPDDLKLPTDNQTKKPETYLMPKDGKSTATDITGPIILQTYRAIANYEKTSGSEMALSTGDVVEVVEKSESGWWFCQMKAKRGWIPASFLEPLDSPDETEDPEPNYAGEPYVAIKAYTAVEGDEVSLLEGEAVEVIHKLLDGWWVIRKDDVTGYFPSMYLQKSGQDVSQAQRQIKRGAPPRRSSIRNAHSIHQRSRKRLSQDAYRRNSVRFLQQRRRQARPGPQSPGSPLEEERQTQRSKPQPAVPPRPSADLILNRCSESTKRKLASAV
Yeast life ext – extends the lifespan of yeast; inhibition of the nicotinamide effect, % at 10 µM; S. cerevisiae growth with nicotinamide, OD615; deaD strain in restrictive glucose medium; 130,000 compounds, 0.68% hits; AID 775;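 active means inhibition above a set limit, placed 3 SD over the median of all compounds, cut at about 26% in these data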
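Test system: DeaD-strain S. cerevisiae / Buffer or medium: restrictive glucose medium / Also added: nicotinamide 1.5 mM / Doses: one concentration, 10 µM, DMSO 0.25% / Schedule: 48 h at 30 °C / Signal: OD615 measurement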
sdo1 growth – sdo1-depleted yeast growth rescue; 140,000 compounds, 0.21% hits; z-score at 10 µM; S. cerevisiae sdo1-depleted JHY4D growth rescue, OD600 30 h; active compounds read high; pdr5 snq2 efflux-pump mutant strain;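 active means z-score above 3 at both the 24 hr and the 30 hr optical density reads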
RBBP9 inh – inhibitors of human serine hydrolase RBBP9; 220,000 compounds, 0.2% hits; O75884; inhibition, % at 7.94 µM; recombinant RBBP9, FP-Rh probe fluorescence polarization;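 active means inhibition above the campaign mean of all tested compounds plus 3 SD, cut at about 14% in these data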
Target sequence (O75884 whole entry, looked up): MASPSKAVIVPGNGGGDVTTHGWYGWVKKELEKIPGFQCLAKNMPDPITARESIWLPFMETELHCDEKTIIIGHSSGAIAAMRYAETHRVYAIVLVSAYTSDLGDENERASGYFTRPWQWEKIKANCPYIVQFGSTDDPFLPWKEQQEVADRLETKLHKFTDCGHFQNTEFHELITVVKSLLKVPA
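Assay system: recombinant human RBBP9; Reagent: Serine-hydrolase probe FP-Rh, 375 nM pre-mixing; Doses: 7.94 µM single dose, 0.794% DMSO; Incubation: 30 min then 45 min, 25 °C; Detection: fluorescence polarization (mP), excitation 525 nm, emission 598 nm; Evaluation: percent inhibition from mP, scaled between DMSO and no-protein wells.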
Hits are given with their value. The list is not random: actives were taken first. Their share in the collection is about 1.6%.

What do the screens show for `C=CCn1c(=NC(=O)c2cc(-c3cccs3)nc3ccccc23)sc2cc(S(N)(=O)=O)ccc21`?
Yeast growth inh: inactive; Tb hexokinase: inactive; p47phox inh: inactive; Yeast life ext: inactive; sdo1 growth: inactive; RBBP9 inh: inactive

What do the screens show for `Cc1cccc(OCC(=O)Nc2ccc(S(=O)(=O)Nc3cc(C)nc(C)n3)cc2)c1`?
Tb hexokinase: inactive; p47phox inh: inactive; RBBP9 inh: inactive

How did COc1cc(OC)cc(C(=O)NCCCN2CCN(CCCNC(=O)c3cc(OC)cc(OC)c3)CC2)c1 do in these assays?
Yeast growth inh: inactive; Tb hexokinase: inactive; p47phox inh: inactive; Yeast life ext: 41; sdo1 growth: inactive; RBBP9 inh: inactive

What do the screens show for `CC1(CCc2ccccc2)NC(=O)N(CC(=O)O)C1=O` (stereo not drawn)?
Tb hexokinase: inactive; p47phox inh: inactive; RBBP9 inh: inactive

What do the screens show for `Nc1ccc(-n2nnnc2-c2ccco2)cc1`?
Yeast growth inh: inactive; Tb hexokinase: inactive; p47phox inh: 59.1; Yeast life ext: inactive; sdo1 growth: inactive; RBBP9 inh: inactive

Results for COc1cc(-c2nc3ccc4ccccc4c3c3c2CCC3)ccc1O ?
Yeast growth inh: 85; Tb hexokinase: inactive; p47phox inh: inactive; Yeast life ext: inactive; sdo1 growth: inactive; RBBP9 inh: inactive

What do the screens show for `CCC(=C(c1ccc(OC)cc1)c1ccc(OC)cc1)c1cn(CC(O)CN2CCN(C)CC2)c2ccccc12` (stereo not drawn)?
Yeast growth inh: 94.9; Tb hexokinase: inactive; p47phox inh: 77.7; Yeast life ext: inactive; sdo1 growth: inactive; RBBP9 inh: inactive

Results for Cc1ccc(Cc2cc(-c3ccc(C)cc3)n[nH]c2=O)cc1 ?
Tb hexokinase: inactive; p47phox inh: inactive; RBBP9 inh: inactive

Results for COC(=O)c1cc(-c2ccccc2)c2c(=O)n(C)c(=O)n(C)c2n1 ?
Tb hexokinase: inactive; p47phox inh: inactive; RBBP9 inh: inactive

How did O=C1CCCC/C1=N\Nc1ccc(C2CCCCC2)cc1 do in these assays?
Tb hexokinase: inactive; p47phox inh: inactive; RBBP9 inh: inactive

Results for O=S(=O)(Nc1cccc(-c2nnco2)c1)c1ccc(F)cc1F ?
Tb hexokinase: inactive; p47phox inh: inactive; RBBP9 inh: inactive

What do the screens show for `O=c1c2cccc3c2c(nn1CN1CCOCC1)-c1ccccc1-3`?
Yeast growth inh: 93.5; Tb hexokinase: inactive; p47phox inh: inactive; Yeast life ext: inactive; sdo1 growth: inactive; RBBP9 inh: inactive

What do the screens show for `CC1CCC/C(=C\Nc2ccc(O)cc2)C1=O` (stereo not drawn)?
Yeast growth inh: inactive; Tb hexokinase: inactive; p47phox inh: inactive; Yeast life ext: inactive; sdo1 growth: inactive; RBBP9 inh: 14.3

How did Nc1ccc(N)c(C(=O)O)c1 do in these assays?
p47phox inh: 41

How did Cn1c(SCC(=O)N/N=C/c2ccc([N+](=O)[O-])s2)nnc1-c1ccc(Cl)cc1 do in these assays?
Yeast growth inh: 99; Tb hexokinase: inactive; p47phox inh: inactive; Yeast life ext: inactive; sdo1 growth: inactive; RBBP9 inh: inactive

How did O=C1CCCC/C1=N\Nc1ccc(OCc2ccccc2)cc1 do in these assays?
Yeast growth inh: 92.0; Tb hexokinase: inactive; p47phox inh: inactive; Yeast life ext: inactive; sdo1 growth: inactive; RBBP9 inh: inactive

What do the screens show for `CC(C)COc1ccc(C(=O)N/C(=C/c2cccc([N+](=O)[O-])c2)C(=O)O)cc1`?
Tb hexokinase: inactive; p47phox inh: inactive; RBBP9 inh: inactive

Results for COC(=O)c1sc2ccccc2c1-n1cccc1C(=O)C(=O)Nc1ccc(C)cc1 ?
Yeast growth inh: inactive; Tb hexokinase: inactive; p47phox inh: inactive; Yeast life ext: 38; sdo1 growth: inactive; RBBP9 inh: inactive

What do the screens show for `CCn1nc(C)c(NC(=O)/C=C/c2ccc(OC)c(COc3ccc(Cl)cc3Br)c2)c1C`?
Yeast growth inh: inactive; Tb hexokinase: inactive; p47phox inh: 71; sdo1 growth: inactive; RBBP9 inh: inactive

Results for O=c1c2ccccc2nc(/C=C/c2ccc([N+](=O)[O-])o2)n1CCCO ?
Yeast growth inh: inactive; Tb hexokinase: inactive; p47phox inh: 35; Yeast life ext: inactive; sdo1 growth: inactive; RBBP9 inh: inactive

What do the screens show for `Fc1ccc(-c2nc3ccccc3c3nc4ccccc4n23)cc1`?
Yeast growth inh: inactive; Tb hexokinase: inactive; p47phox inh: inactive; Yeast life ext: inactive; sdo1 growth: inactive; RBBP9 inh: inactive

How did Cc1ccc(C)c(S(=O)(=O)N2CCCOC2CNC(=O)C(=O)NCc2cccnc2)c1 (stereo not drawn) do in these assays?
Tb hexokinase: inactive; p47phox inh: inactive; RBBP9 inh: inactive

Results for O=C(Nc1nnc(COc2ccc(Cl)cc2)s1)c1ccco1 ?
Tb hexokinase: inactive; p47phox inh: inactive; RBBP9 inh: inactive

What do the screens show for `CC1CC(CC(C)C(=O)NC(=S)Nc2ccc(S(N)(=O)=O)cc2)C(=O)O1` (stereo not drawn)?
Tb hexokinase: inactive; p47phox inh: inactive; RBBP9 inh: inactive

How did COc1ccc(CSc2nc3ccccc3c(=O)n2CCCN2CCOCC2)cc1F do in these assays?
Tb hexokinase: inactive; p47phox inh: inactive; RBBP9 inh: inactive

What do the screens show for `Cc1ccc(C)c(NC(=O)c2sc(Cl)nc2-c2ccccc2)c1`?
Yeast growth inh: inactive; Tb hexokinase: inactive; p47phox inh: inactive; Yeast life ext: inactive; sdo1 growth: inactive; RBBP9 inh: inactive

Results for O=C1c2ccc3c4c(ccc(c24)C(=O)N1NC(=O)C(F)(F)F)CC3 ?
Yeast growth inh: 54; Tb hexokinase: inactive; p47phox inh: inactive; Yeast life ext: inactive; sdo1 growth: inactive; RBBP9 inh: inactive

Results for CC(=O)N1N=C(c2ccc(Cl)cc2)OC1(C)C ?
Yeast growth inh: 48.3; Tb hexokinase: inactive; p47phox inh: inactive; Yeast life ext: inactive; sdo1 growth: inactive; RBBP9 inh: inactive

How did Cc1ccc(-c2cc3c(nn2)-c2ccccc2C3=O)cc1 do in these assays?
Tb hexokinase: inactive; p47phox inh: inactive; RBBP9 inh: inactive

What do the screens show for `Cc1ccc(C(=O)OCC(=O)NCc2ccco2)cc1`?
Yeast growth inh: inactive; Tb hexokinase: inactive; p47phox inh: inactive; Yeast life ext: 56; sdo1 growth: inactive; RBBP9 inh: inactive

How did C(=C\c1nc(N2CCCCCC2)c2ccccc2n1)/c1ccccc1 do in these assays?
Yeast growth inh: 74.4; Tb hexokinase: inactive; p47phox inh: inactive; Yeast life ext: inactive; sdo1 growth: inactive; RBBP9 inh: inactive

Results for Cn1c(N)c(C(=O)c2ccc(F)cc2F)c(=O)n(C)c1=O ?
Yeast growth inh: inactive; Tb hexokinase: inactive; p47phox inh: inactive; Yeast life ext: 40.4; sdo1 growth: inactive; RBBP9 inh: inactive

Results for COc1cc(-c2nc3ccc4ccccc4c3c3c2CCC3)cc(OC)c1O ?
Yeast growth inh: inactive; Tb hexokinase: inactive; p47phox inh: inactive; Yeast life ext: inactive; sdo1 growth: inactive; RBBP9 inh: inactive

Results for COc1ccc(/C=C(/C#N)C(=O)Nc2cc(C)ccc2C)cc1C(=O)O ?
Yeast growth inh: inactive; Tb hexokinase: inactive; p47phox inh: 163; Yeast life ext: inactive; sdo1 growth: inactive; RBBP9 inh: inactive
